# Active and inactive are the calls of the source. The rule behind the calls is not given here.
# Columns and labels:
# [1] = system: B16-F10; test: Cytotoxicity against mouse B16F10 cells at 100 uM after 24 hrs by MTT assay relative to control; format: functional
# In short: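 Single-concentration screen in which B16-F10 cells (1 × 10⁵) were exposed to 100 µM compound for 24 h. Viability was read by MTT, with control optical density set as 100%. Three experiments in triplicate, mean ± S.E.M.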
# [2] = system: B16-F10; test: Induction of apoptosis in mouse B16F10 cells assessed as DNA fragmentation at IC50 after 24 hrs by gel electrophoresis; format: functional, cell-based
# In short: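 DNA ladder assay: 5 × 10⁵ B16-F10 cells were treated for 24 h with each compound at its cell-viability IC50 (DMSO 0.1% final). DNA was ethanol-precipitated, RNase A-treated at 37 °C for 1 h, run on 1.5% agarose and stained with ethidium bromide.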
# [3] = system: B16-F10; test: Cytotoxicity against mouse B16F10 cells after 72 hrs by MTT assay; format: functional, cell-based; conditions: B16-F10, 72 h
# In short: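 MTT viability assay on B16-F10 cells seeded at 1 × 10⁴ cells/well. Compounds were dissolved in DMSO (0.1% final) and tested over 0–40 µM for 72 h at 37 °C in triplicate. MTT was added for 3 h and formazan dissolved in acidified isopropanol (HCl 0.04 M). Absorbance read at 540 nm. IC50 taken from concentration–response curves against untreated control.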
# [4] = system: B16-F10; test: Induction of apoptosis in mouse B16F10 cells assessed as decrease in ATP level after 24 hrs by bioluminescent assay; format: functional, cell-based
# In short: (§1)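 Intracellular ATP was measured by luciferin–luciferase bioluminescence. About 3 × 10⁵ B16-F10 cells were exposed to 0–100 µM compound for 24 h, pelleted, and extracted with 1.25% trichloroacetic acid on ice for 30 min. Extracts were neutralized with Tris-acetate 1 M pH 7.5 and diluted 4-fold before reading. Three experiments in triplicate.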
# [5] = system: B16-F10; test: Induction of apoptosis in mouse B16F10 cells assessed as decrease in total glutathione level up to 100 uM after 24 hrs by glutathione reductase method; format: functional, cell-based
# In short: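 About 3 × 10⁵ B16-F10 cells were treated with 0–100 µM compound for 24 h. A mitochondria-enriched fraction was prepared by centrifugation after homogenization in Tris-sucrose buffer and sonication. Total glutathione (GSH + GSSG) was assayed by the glutathione reductase/DTNB/NADPH method in phosphate buffer 100 mM pH 7.4. Absorbance at 412 nm was read every minute for 5 min against a GSH standard curve.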
# [6] = system: B16-F10; test: Induction of necrosis in mouse B16F10 cells assessed as alteration in ATP level up to 100 uM after 24 hrs by bioluminescent assay; format: functional, cell-based; in short: as §1
SMILES,Activity [1],other results
COc1cc(OC)c(C(=O)/C=C/c2ccc([N+](=O)[O-])cc2)c(O)c1Br,inactive,
CCCCOc1ccc(/C=C/C(=O)c2c(OC)cc(OC)c(Br)c2O)cc1,inactive,
O=C(/C=C/c1cccc2ccccc12)c1cccc(O)c1,97.7%,Activity [2]: Active; IC50 [3]: 12 µM; Activity [4]: Dose-dependent effect; Activity [5]: Active
COc1cc(OC)c(C(=O)/C=C/c2ccccc2Cl)c(O)c1Br,inactive,
COc1cc(OC)c(C(=O)/C=C/c2c(OC)cccc2OC)c(O)c1Br,inactive,
COc1cc(OC)c(C(=O)/C=C/c2ccccc2C(=O)O)c(O)c1Br,50%,Activity [2]: inactive; IC50 [3]: 30 µM; Activity [6]: inactive
COc1ccc(/C=C/C(=O)c2c(OC)cc(OC)c(Br)c2O)cc1,inactive,
O=C(/C=C/c1cccc2ccccc12)c1ccccc1O,75.2%,Activity [2]: Active; IC50 [3]: 17 µM; Activity [4]: Dose-dependent effect; Activity [5]: Active
COc1cc(O)c(C(=O)/C=C/c2cccc3ccccc23)c(OC)c1,inactive,
O=C(/C=C/c1ccc2ccccc2c1)c1ccccc1O,inactive,
COc1cc(O)c(C(=O)/C=C/c2cccc(Cl)c2)c(OC)c1,inactive,
COc1cc(O)c(C(=O)/C=C/c2cccc([N+](=O)[O-])c2)c(OC)c1,inactive,
COc1cc(C(=O)/C=C/c2ccc3ccccc3c2)ccc1O,inactive,

# — ChEMBL document CHEMBL1137752, “Hydroxychalcones induce apoptosis in B16-F10 melanoma cells via GSH and ATP depletion” (Eur J Med Chem, 2009)
